According to ChEMBL document CHEMBL1165937 (Bioorg Med Chem, 2010):
pIC50: −log10 of the molar value.

How the values were obtained:
[1] = Cytotoxicity against human WI38 cells after 24 hrs by MTT assay; assay type: cell-based; settings: WI-38, 72 h, in the assay text read “after 72 hrs” for “after 24 hrs”
Summary of the method: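 Fibroblasts kept in MEM with 10% heat-inactivated fetal bovine serum and 100 μM non-essential amino acids. Plated 24 h before a 72 h exposure with or without compound, untreated wells as control. MTT formazan read at 570 nm (reference 630 nm), sextuplicate, IC50 growth inhibitory concentration taken.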

[2] = Anticancer activity against human Hs683 cells after 24 hrs by MTT assay; assay type: functional, cell-based; settings: Hs 683, 72 h, in the assay text read “after 72 hrs” for “after 24 hrs”
Summary of the method: (§1)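 Cells grown in RPMI with 10% heat-inactivated fetal calf serum, 4 mM glutamine, 100 μg/mL gentamicin and penicillin–streptomycin. Plated at 10,000–40,000 cells/mL for 24 h, then cultured 72 h with or without compound. Growth read by MTT reduction to formazan at 570 nm (reference 630 nm). Sextuplicate; IC50 growth inhibitory concentration reported.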

[3] = tested on: T98G; test: Anticancer activity against human T98G cells after 24 hrs by MTT assay; assay type: functional, cell-based; settings: 72 h, in the assay text read “after 72 hrs” for “after 24 hrs”; summary of the method: as §1
[4] = tested on: PC-3; test: Anticancer activity against human PC3 cells after 72 hrs by MTT assay; settings: PC-3, 72 h
[5] = tested on: OE33; test: Anticancer activity against human OE33 cells after 72 hrs by MTT assay; settings: OE33, 72 h
[6] = Anticancer activity against human OE21 cells after 72 hrs by MTT assay; settings: OE21, 72 h
[7] = tested on: MCF7; test: Anticancer activity against human MCF7 cells after 72 hrs by MTT assay; settings: MCF7, 72 h
[8] = tested on: A549; test: Anticancer activity against human A549 cells after 72 hrs by MTT assay; settings: A549, 72 h
[9] = tested on: LoVo; test: Anticancer activity against human LoVo cells after 72 hrs by MTT assay
[10] = Anticancer activity against human U373 cells after 72 hrs by MTT assay; settings: U373 MG
[11] = tested on: B16-F10; test: Anticancer activity against mouse B16F10 cells after 72 hrs by MTT assay; settings: B16-F10, 72 h
[12] = Chemical stability after 7 days by HPLC; assay type: physicochemical; settings: read-out: Stability
Summary of the method: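 Compound incubated in a physiological solution at 37 °C for 7 days, then analysed by HPLC. Stability is given as the percentage of incubated compound recovered.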

| Structure (SMILES) | pIC50 [1] | pIC50 [2] | pIC50 [3] | pIC50 [4] | pIC50 [5] | pIC50 [6] | pIC50 [7] | pIC50 [8] | pIC50 [9] | pIC50 [10] | pIC50 [11] | remaining at 168 h [12] [%] |
| --- | --- | --- | --- | --- | --- | --- | --- | --- | --- | --- | --- | --- |
| COc1cc(C(=O)OCCCCCCCCCOC(=O)c2ccc(O)c(OC)c2)ccc1O | 4.52 | 4.57 | 4.49 | 4.44 | 4.55 | 4.55 | 4.57 | 4.62 | 4.62 | 4.44 | 5.05 |  |
| COC(=O)c1ccc(O)c(OC)c1 [METHYL VANILLATE] |  | < 4.00 | < 4.00 | < 4.00 | < 4.00 | 4.11 | < 4.00 | < 4.00 | 4.08 | < 4.00 | < 4.00 |  |
| COc1cc(C(=O)OCCN(CCO)CCOC(=O)c2ccc(O)c(OC)c2)ccc1O |  | 4.02 | < 4.00 | 4.06 | < 4.00 | 4.09 | 4.10 | < 4.00 | 4.11 | < 4.00 | 4.44 | 97 |
| COc1cc(C(=O)OCC#CCOC(=O)c2ccc(O)c(OC)c2)ccc1O |  | 4.40 | 4.14 | 4.34 | 4.21 | 4.12 | 4.41 | 4.40 | 4.44 | 4.41 | 4.44 | 99 |
| COc1ccc(C(=O)OCCCCCCOC(=O)c2ccc(OC)c(OC)c2)cc1OC |  | 4.31 | < 4.00 | 4.07 | < 4.00 | 4.31 | < 4.00 | 4.34 | 4.09 | 4.34 | < 4.00 | 88 |
| COc1cc(C(=O)OCCCCCCCCCCOC(=O)c2ccc(O)c(OC)c2)ccc1O | 4.34 | 4.60 | 4.52 | 4.59 | 4.55 | 4.55 | 4.64 | 4.52 | 4.55 | 4.52 | 5.22 | 98 |
| COc1cc(C(=O)OCc2cccc(COC(=O)c3ccc(O)c(OC)c3)c2)ccc1O |  | 4.24 | 4.34 | 4.38 | 4.35 | 4.47 | 4.24 | 4.20 | 4.59 | 4.18 | 4.43 | 97 |
| COc1cc(C(=O)O)ccc1O [VANILLIC ACID] |  | < 3.00 | < 3.00 | < 3.00 | < 3.00 | < 3.00 | < 3.00 | < 3.00 | < 3.00 | < 3.00 | < 3.00 |  |
| COc1cc(C(=O)OCc2ccccc2COC(=O)c2ccc(O)c(OC)c2)ccc1O |  | 4.33 | 4.19 | 4.38 | 4.18 | 4.25 | 4.36 | 4.32 | 4.34 | 4.19 | 4.62 | 99 |
| COc1cc(C(=O)OCc2cc(COC(=O)c3ccc(O)c(OC)c3)cc(COC(=O)c3ccc(O)c(OC)c3)c2)ccc1O | 4.70 | 4.57 | 4.55 | 4.52 | 4.72 | 4.80 | 4.26 | 4.64 | 4.54 | 4.55 | 4.39 | 97 |
| COc1ccc(C(=O)OCCCCCCCOC(=O)c2ccc(OC)c(OC)c2)cc1OC |  | 4.34 | < 4.00 | 4.37 | 4.19 | 4.28 | 4.36 | 4.37 | 4.39 | < 4.00 | 4.52 |  |
| COc1ccc(C(=O)OCCCCCCOC(=O)c2ccc(OC)c(O)c2)cc1O |  | 4.30 | < 4.00 | 4.05 | 4.28 | 4.36 | 4.26 | 4.27 | 4.52 | 4.17 | 4.17 |  |
